{"source": "ChEMBL document CHEMBL3227985", "about": "“N-Alkylated 2-aminotetralins: central dopamine-receptor stimulating activity” (J Med Chem, 1979)", "key": {"Rattus norvegicus [1]": {"system": "Rattus norvegicus", "test": "Central dopamine receptor stimulating activity in Sprague-Dawley rat assessed as reduction in DOPA accumulation in limbic region of brain at 2 umol/kg, sc by spectrophotometric method", "assay_type": "functional", "conditions": "Limbic system", "in_short": "(§1)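 Male Sprague-Dawley rats (200-350 g), reserpinized. Compounds dissolved in saline immediately before use, neutral pH, 10 mL/kg, given sc over a dose range. Aromatic-L-amino-acid decarboxylase inhibited (100 mg/kg). Dopa and 5-HTP accumulation measured spectrophotometrically in striatum, limbic forebrain and remaining hemispheral portions. ED50 = dose giving 50% of maximal reduction versus control portions, estimated from dose-response curves. Experiments run 9–12 a.m.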"}, "Rattus norvegicus [2]": {"system": "Rattus norvegicus", "test": "Central dopamine receptor stimulating activity in Sprague-Dawley rat assessed as reduction in DOPA accumulation in striatum of brain at 2 umol/kg, sc by spectrophotometric method", "assay_type": "functional", "in_short": "as §1"}, "Rattus norvegicus [3]": {"system": "Rattus norvegicus", "test": "Central noradrenaline receptor stimulating activity in Sprague-Dawley rat assessed as reduction in DOPA accumulation in hemispheral portion of cerebrum at 2 umol/kg, sc by spectrophotometric method", "assay_type": "functional, organism-based", "in_short": "as §1"}, "Rattus norvegicus [4]": {"system": "Rattus norvegicus", "test": "Central serotonin receptor stimulating activity in Sprague-Dawley rat assessed as reduction in 5-HTP accumulation in limbic region of brain at 2 umol/kg, sc by spectrophotometric method", "assay_type": "functional, organism-based", "conditions": "Limbic system", "in_short": "as §1"}, "Rattus norvegicus [5]": {"system": "Rattus norvegicus", "test": "Central serotonin receptor stimulating activity in Sprague-Dawley rat assessed as reduction in 5-HTP accumulation in striatum of brain at 2 umol/kg, sc by spectrophotometric method", "assay_type": "functional, organism-based", "in_short": "as §1"}, "Rattus norvegicus [6]": {"system": "Rattus norvegicus", "test": "Central serotonin receptor stimulating activity in Sprague-Dawley rat assessed as reduction in 5-HTP accumulation in hemispheral portion of cerebrum at 2 umol/kg, sc by spectrophotometric method", "assay_type": "functional, organism-based", "in_short": "as §1"}, "Rattus norvegicus [7]": {"system": "Rattus norvegicus", "test": "Central dopamine receptor stimulating activity in reserpenized Sprague-Dawley rat assessed as duration of action of motor activity at 2 umol/kg, sc measured 6 hrs post-reserpine challenge by motility meter analysis", "assay_type": "functional", "in_short": "(§2)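 Male Sprague-Dawley rats (200-350 g) given reserpine 10 mg/kg ip 6 h before testing. Drug in saline, 2 µmol/kg sc in the neck. Rats then placed singly in photocell motility meters. Counts recorded per 5-min period until effect ceased (<10 counts/5 min), giving duration and AUC. Means of four to six recordings. Testing 1–6 p.m.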"}, "Rattus norvegicus [8]": {"system": "Rattus norvegicus", "test": "Central dopamine receptor stimulating activity in reserpenized Sprague-Dawley rat assessed as latency period of motor activity at 2 umol/kg, sc measured 6 hrs post-reserpine challenge by motility meter analysis", "assay_type": "functional", "in_short": "as §2"}, "Rattus norvegicus [9]": {"system": "Rattus norvegicus", "test": "Central dopamine receptor stimulating activity in reserpenized Sprague-Dawley rat assessed as duration of action of motor activity at 20 umol/kg, po administered via stomach tube measured 6 hrs post-reserpine challenge by motility meter analysis", "assay_type": "functional", "in_short": "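Male Sprague-Dawley rats (200-350 g) given reserpine 10 mg/kg ip 6 h before testing. Drug in saline, 20 µmol/kg po by stomach tube. Rats then placed singly in photocell motility meters. Counts recorded per 5-min period until effect ceased (<10 counts/5 min) to give duration of action. Testing 1–6 p.m.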"}, "Rattus norvegicus [10]": {"system": "Rattus norvegicus", "test": "Toxicity in sc dosed Sprague-Dawley rat assessed as gross behaviour at ED50", "assay_type": "organism-based", "conditions": "in vivo"}}, "note": "Active and inactive are the calls of the source. The calls are words filed in the database; no cut-off is given here."}
{"smiles": "Br.CCCN(CCC)C1CCc2c(O)cccc2C1", "note": "(stereo not given)", "values": [{"measurement": "ED50", "setting": "Rattus norvegicus [1]", "value": 0.011, "unit": "µmol/kg"}, {"measurement": "ED50", "setting": "Rattus norvegicus [2]", "value": 0.009, "unit": "µmol/kg"}, {"measurement": "Activity", "setting": "Rattus norvegicus [3]", "value": "inactive"}, {"measurement": "Activity", "setting": "Rattus norvegicus [4]", "value": "inactive"}, {"measurement": "Activity", "setting": "Rattus norvegicus [5]", "value": "inactive"}, {"measurement": "Activity", "setting": "Rattus norvegicus [6]", "value": "inactive"}, {"measurement": "Time", "setting": "Rattus norvegicus [7]", "value": 127, "unit": "min"}, {"measurement": "Time", "setting": "Rattus norvegicus [8]", "value": 0, "unit": "min"}, {"measurement": "Time", "setting": "Rattus norvegicus [9]", "value": 121, "unit": "min"}, {"measurement": "Activity", "setting": "Rattus norvegicus [10]", "value": "Non-toxic"}]}
